Experimental data as given in ChEMBL document CHEMBL1136228 (Bioorg Med Chem Lett, 2003).
pEC50, pKi: −log10 of the molar value. Blank lines part the entries; values can stand above or below the compound they belong to.

What was measured:
Rattus norvegicus [1] = assay: Brown adipose tissue weight in Sprague-Dawley rat after 30 mg/kg peroral administration; details: route oral
Rattus norvegicus [2] = assay: Heart weight of Sprague-Dawley rat after 30 mg/kg peroral administration; details: route oral
[3] = molecular target: T1, Peroxisome proliferator-activated receptor alpha (Homo sapiens, UniProt Q07869)
T1 sequence (Q07869 whole entry): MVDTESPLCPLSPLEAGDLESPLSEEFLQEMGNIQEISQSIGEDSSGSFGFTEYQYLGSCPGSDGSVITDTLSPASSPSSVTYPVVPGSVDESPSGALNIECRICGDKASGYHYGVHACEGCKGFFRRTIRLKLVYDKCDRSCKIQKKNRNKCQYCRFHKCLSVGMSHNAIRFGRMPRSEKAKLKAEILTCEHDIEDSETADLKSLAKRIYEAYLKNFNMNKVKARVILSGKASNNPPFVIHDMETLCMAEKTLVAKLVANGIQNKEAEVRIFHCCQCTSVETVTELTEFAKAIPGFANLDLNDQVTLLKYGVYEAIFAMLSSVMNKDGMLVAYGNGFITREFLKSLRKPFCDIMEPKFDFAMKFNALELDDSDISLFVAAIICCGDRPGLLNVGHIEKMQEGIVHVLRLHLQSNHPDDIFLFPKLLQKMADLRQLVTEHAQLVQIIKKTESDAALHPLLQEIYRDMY

[4] = molecular target: T2, Peroxisome proliferator-activated receptor gamma (Homo sapiens, UniProt P37231)
T2 sequence (P37231 whole entry): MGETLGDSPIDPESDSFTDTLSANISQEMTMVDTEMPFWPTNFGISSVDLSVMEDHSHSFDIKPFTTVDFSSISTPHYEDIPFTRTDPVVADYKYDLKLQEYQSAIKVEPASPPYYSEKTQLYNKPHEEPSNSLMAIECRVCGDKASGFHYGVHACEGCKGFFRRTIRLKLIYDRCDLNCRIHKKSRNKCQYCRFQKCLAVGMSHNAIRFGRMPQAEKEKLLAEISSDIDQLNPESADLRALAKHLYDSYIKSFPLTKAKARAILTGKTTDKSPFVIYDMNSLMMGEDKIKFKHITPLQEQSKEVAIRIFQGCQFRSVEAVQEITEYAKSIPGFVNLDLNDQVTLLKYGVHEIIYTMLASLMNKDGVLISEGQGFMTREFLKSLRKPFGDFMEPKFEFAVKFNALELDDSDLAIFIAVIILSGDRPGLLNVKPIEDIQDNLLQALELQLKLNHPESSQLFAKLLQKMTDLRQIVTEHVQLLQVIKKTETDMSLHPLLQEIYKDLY

[5] = Bioavailability was determined in rat; format: ADME, organism-based; details: in vivo
Rattus norvegicus [6] = assay: Triglyceride change in Sprague-Dawley rat after 30 mg/kg peroral administration; details: route oral
Rattus norvegicus [7] = assay: Body weight of Sprague-Dawley rat after 30 mg/kg peroral administration; details: route oral
Mus musculus [8] = assay: Fasting plasma glucose levels after 30 mg/kg peroral administration in db/db Mouse; format: functional; details: route oral
Procedure, shortened: (§1)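 db/db (lepr db-3J/lepr db-3J) mice dosed orally once daily for 11 days; fasting plasma glucose measured at day 11. Correction is expressed as mean glucose lowering, as a percentage of the difference between vehicle-treated db/db and lean control mice.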

[9] = molecular target: T2, Peroxisome proliferator-activated receptor gamma; remark: listed apart in the source
[10] = molecular target: T1, Peroxisome proliferator-activated receptor alpha; remark: listed apart in the source
Rattus norvegicus [11] = assay: Total Cholesterol change in Sprague-Dawley rat after 30 mg/kg peroral administration; details: route oral
[12] = molecular target: T1, Peroxisome proliferator-activated receptor alpha; assay: Binding affinity towards peroxisome proliferator activated receptor alpha (PPAR alpha); weakly active
[13] = molecular target: T2, Peroxisome proliferator-activated receptor gamma; assay: Binding affinity towards peroxisome proliferator activated receptor gamma (PPAR gamma); weakly active
[14] = molecular target: T2, Peroxisome proliferator-activated receptor gamma; assay: Binding affinity towards human peroxisome proliferator activated receptor gamma (PPAR gamma) was determined by HTRF assay; weakly active
Mus musculus [15] = assay: Fasting plasma glucose level after 10 mg/kg peroral administration in db/db Mouse; format: functional; details: route oral
Procedure, shortened: as §1

Mus musculus [16] = assay: Fasting plasma glucose levels after 1 mg/kg peroral administration in db/db Mouse; format: functional; details: route oral
Procedure, shortened: as §1

Mus musculus [17] = assay: Fasting plasma glucose levels after 3 mg/kg peroral administration in db/db Mouse; format: functional; details: route oral
Procedure, shortened: as §1

[18] = molecular target: T2, Peroxisome proliferator-activated receptor gamma; assay: Binding affinity towards peroxisome proliferator activated receptor gamma (PPAR gamma): Weakly active
Rattus norvegicus [19] = assay: Heart weight of Sprague-Dawley rat after 10 mg/kg peroral administration; details: route oral
Rattus norvegicus [20] = assay: Brown adipose tissue weight in Sprague-Dawley rat after 10 mg/kg peroral administration; details: route oral
Rattus norvegicus [21] = assay: Body weight of Sprague-Dawley rat after 10 mg/kg peroral administration; details: route oral
Rattus norvegicus [22] = assay: Total Cholesterol change in Sprague-Dawley rat after 10 mg/kg peroral administration; details: route oral
Rattus norvegicus [23] = assay: Triglyceride change in Sprague-Dawley rat after 10 mg/kg peroral administration; details: route oral

SMILES: CCCc1cc2c(C(F)(F)F)noc2c(CCC)c1OC(C(=O)O)c1ccccc1 (stereo not given)
BAT weight (Rattus norvegicus [1]): 0.28 g
Heart weight (Rattus norvegicus [2]): 1.05 g
pKi [3]: 7.43
pKi [4]: 6.02
bioavailability [5]: 11%
Change (Rattus norvegicus [6]): -52%
Body weight (Rattus norvegicus [7]): 276 g
FPG correction (Mus musculus [8]): 91%
pEC50 [9]: 6.44
pEC50 [10]: 7.82
Change (Rattus norvegicus [11]): -27%

Ki [12]: Partially active
Ki [13]: Partially active
Ki [14]: Partially active
SMILES: CCCc1c(OC(C(=O)O)c2ccccc2)ccc(C(=O)CC)c1O (stereo not given)

SMILES: CCCc1cc2c(C(F)(F)F)noc2c(CCC)c1OC(C(=O)O)c1ccc(C(F)(F)F)cc1 (stereo not given)
BAT weight (Rattus norvegicus [1]): 0.27 g
Heart weight (Rattus norvegicus [2]): 1.14 g
pKi [3]: 7.74
pKi [4]: 6.98
FPG correction (Mus musculus [15]): 83%
FPG correction (Mus musculus [16]): 21%
Change (Rattus norvegicus [6]): -41%
Body weight (Rattus norvegicus [7]): 318 g
pEC50 [9]: 7.10
FPG correction (Mus musculus [17]): 41%
pEC50 [10]: 7.64
Change (Rattus norvegicus [11]): -32%

pKi [3]: 6.65
pKi [4]: < 5.00
SMILES: COC(=O)c1cc(C)c(OC(C(=O)O)c2ccccc2)c(C)c1 (stereo not given)

Ki [12]: Partially active
Ki [13]: Partially active
pEC50 [9]: 5.50
SMILES: CCCc1cc2c(C(F)(F)F)noc2c(CCC)c1O[C@@H](C(=O)O)c1ccccc1

pKi [3]: 7.20
pKi [4]: 5.96
SMILES: CCCc1cc(C(=O)OC)cc(CCC)c1OC(C(=O)O)c1ccccc1 (stereo not given)

SMILES: CCCc1c(OC(C(=O)O)c2ccccc2)ccc2c(C(F)(F)F)noc12 (stereo not given)
pKi [3]: 7.01
FPG correction (Mus musculus [8]): -5%
pEC50 [9]: 5.34
Ki [18]: Partially active
pEC50 [10]: 6.08

SMILES: CCCc1cc2c(C(F)(F)F)noc2c(CCC)c1OC(C(=O)O)c1ccc(CCc2ccccn2)cc1 (stereo not given)
pKi [3]: 7.19
pKi [4]: 6.71
FPG correction (Mus musculus [15]): 75%
pEC50 [9]: 6.96
pEC50 [10]: 7.55

pKi [3]: 7.24
pKi [4]: 5.07
SMILES: CCCc1cc(C(=O)OC)cc(Cl)c1OC(C(=O)O)c1ccccc1 (stereo not given)

SMILES: CCCc1cc(C(=O)CC)c(O)c(CCC)c1OC(C(=O)O)c1ccccc1 (stereo not given)
BAT weight (Rattus norvegicus [1]): 0.34 g
Heart weight (Rattus norvegicus [19]): 1.11 g
Heart weight (Rattus norvegicus [2]): 1.06 g
pKi [3]: 7.09
FPG correction (Mus musculus [15]): 42%
BAT weight (Rattus norvegicus [20]): 0.29 g
Change (Rattus norvegicus [6]): -8%
Body weight (Rattus norvegicus [21]): 290 g
Change (Rattus norvegicus [22]): -36%
Change (Rattus norvegicus [23]): -64%
Body weight (Rattus norvegicus [7]): 294 g
FPG correction (Mus musculus [8]): 55%
pEC50 [9]: 5.96
Ki [18]: Partially active
pEC50 [10]: 7.43
Change (Rattus norvegicus [11]): -7%

SMILES: CCCc1cc2c(C(F)(F)F)noc2c(CCC)c1O[C@H](C(=O)O)c1ccccc1
pKi [3]: 7.92
pKi [4]: 6.21
FPG correction (Mus musculus [15]): 50%
pEC50 [9]: 6.71
